Drawing on PubChem BioAssay AID624075 (Broad Institute, 2012), this text covers activity change, negative = growth inhibition and AC35 for eight molecules.

Activity calls are given as the source filed them.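 Rule for the calls: active = fitted curve reaches -35% activity change at a concentration no higher than twice the top valid tested dose; inactive = the rest, including activity in the opposite direction.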

Tested on in the first assay: not listed separately
The experiment in a line: P. aeruginosa PAK growth delay under chelation, dose response, whole organism, PAK strain, OD600, EDDHA, dry powder, set 4 (AID 624075). The settings on record: P. aeruginosa PAK growth with EDDHA, OD600, 28 h; at 100 µM (top of the series). An outline of the steps:
(§1)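 Test system – wild-type P. aeruginosa PAK · Reagent – EDDHA, 2 µM · Schedule – bacterial growth with compounds for 28 h at 30 °C · Signal – absorbance at 600 nm as growth measure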
Consider `COCCC(C#N)c1ccc(F)cc1` (stereo not drawn), for which the activity change, negative = growth inhibition is -1.57% (inactive).

With `N#CC(c1ccc(Cl)cc1)c1ncccc1Cl` (stereo not drawn), the activity change, negative = growth inhibition was -18.1% (inactive).

`CCCCC(C#N)c1ccc(F)cn1` (stereo not drawn): the activity change, negative = growth inhibition is -7.64% (inactive).

On to `CCCCC(c1ccc(Cl)cc1)c1nn[nH]n1` (stereo not drawn), for which the activity change, negative = growth inhibition was -6.42% (inactive).

On to `N#CC(c1ccc(Cl)cc1)c1ccc(Cl)cn1` (stereo not drawn), for which the activity change, negative = growth inhibition is -13.9% (inactive).

For `COCCNC(C#N)c1ccc(Cl)cc1` (stereo not drawn), the activity change, negative = growth inhibition is -2.09% (inactive).

A further assay has as its system P. aeruginosa PAK growth with EDDHA, OD600, 28 h. The description is as above.
Conditions: not given
An outline of the steps: as §1
On to `N#CC(c1ccc(F)cc1)c1cccc(C(F)(F)F)n1` (stereo not drawn), for which the AC35 was 88.7 µM.

On to `N#CC(c1ccc(Cl)cc1)c1cccc(C(F)(F)F)n1` (stereo not drawn), for which the AC35 is 71.1 µM.
